In ChEMBL document CHEMBL3868627, “Radical scavenging and antibacterial activity of caffemides against gram positive, gram negative and clinical drug resistance bacteria” (Bioorg Med Chem Lett, 2016):

Tests used:
Assay type in all cases: functional
[1] = system: Staphylococcus aureus; assay: Antibacterial activity against Staphylococcus aureus ATCC 25923 measured after 24 hrs by serial dilution method
[2] = system: Mycolicibacterium smegmatis; assay: Bactericidal activity against Mycobacterium smegmatis MC2 155 ATCC 700084 at 50 ug/ml measured after 6 hrs by serial dilution method relative to control
Method in brief: (§1)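 Bacteria were exposed to test compound over a range of µg/ml concentrations. Viable bacteria were counted by colony forming unit (CFU) assay at set time points (6 h and 24 h for M. smegmatis and S. aureus strains), and untreated bacteria served as the control. Percentage of population killed was calculated relative to the untreated control. Values are means ± S.D of three independent trials.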

[3] = system: Pseudomonas aeruginosa; assay: Bactericidal activity against Pseudomonas aeruginosa PAO1 ATCC 15692 at >300 ug/ml measured after 1 and 3 hrs by serial dilution method relative to control
[4] = system: Staphylococcus aureus; assay: Bactericidal activity against methicillin-resistant Staphylococcus aureus ATCC 43300 at 50 ug/ml measured after 6 hrs by serial dilution method relative to control; method in brief: as §1
[5] = system: Mycolicibacterium smegmatis; assay: Antibacterial activity against Mycobacterium smegmatis MC2 155 ATCC 700084 assessed as colony forming units at 10 ug/ml measured after 6 hrs by serial dilution method (reference value: 70 +/- 1.73 10^3CFU); method in brief: as §1
[6] = system: Mycolicibacterium smegmatis; assay: Antibacterial activity against Mycobacterium smegmatis MC2 155 ATCC 700084 assessed as colony forming units at 100 ug/ml measured after 6 hrs by serial dilution method (reference value: 70 +/- 1.73 10^3CFU); method in brief: as §1
[7] = system: Mycolicibacterium smegmatis; assay: Antibacterial activity against Mycobacterium smegmatis MC2 155 ATCC 700084 assessed as colony forming units at 300 ug/ml measured after 6 hrs by serial dilution method (reference value: 70 +/- 1.73 10^3CFU); method in brief: as §1
[8] = system: Mycolicibacterium smegmatis; assay: Antibacterial activity against Mycobacterium smegmatis MC2 155 ATCC 700084 assessed as colony forming units at 500 ug/ml measured after 6 hrs by serial dilution method (reference value: 70 +/- 1.73 10^3CFU); method in brief: as §1
[9] = system: Mycolicibacterium smegmatis; assay: Antibacterial activity against Mycobacterium smegmatis MC2 155 ATCC 700084 assessed as colony forming units at 10 ug/ml measured after 24 hrs by serial dilution method (reference value: 84 +/- 4.35 10^3CFU); method in brief: as §1
[10] = system: Mycolicibacterium smegmatis; assay: Antibacterial activity against Mycobacterium smegmatis MC2 155 ATCC 700084 assessed as colony forming units at 50 ug/ml measured after 24 hrs by serial dilution method (reference value: 84 +/- 4.35 10^3CFU); method in brief: as §1
[11] = system: Mycolicibacterium smegmatis; assay: Antibacterial activity against Mycobacterium smegmatis MC2 155 ATCC 700084 assessed as colony forming units at 100 ug/ml measured after 24 hrs by serial dilution method (reference value: 84 +/- 4.35 10^3CFU); method in brief: as §1
[12] = system: Pseudomonas aeruginosa; assay: Antibacterial activity against Pseudomonas aeruginosa PAO1 ATCC 15692 assessed as colony forming units at 10 ug/ml measured after 1 hr by serial dilution method (reference value: 85.33 +/- 4.04 10^8CFU)
[13] = system: Pseudomonas aeruginosa; assay: Antibacterial activity against Pseudomonas aeruginosa PAO1 ATCC 15692 assessed as colony forming units at 100 ug/ml measured after 1 hr by serial dilution method (reference value: 85.33 +/- 4.04 10^8CFU)
[14] = system: Pseudomonas aeruginosa; assay: Antibacterial activity against Pseudomonas aeruginosa PAO1 ATCC 15692 assessed as colony forming units at 300 ug/ml measured after 1 hr by serial dilution method (reference value: 85.33 +/- 4.04 10^8CFU)
[15] = system: Pseudomonas aeruginosa; assay: Antibacterial activity against Pseudomonas aeruginosa PAO1 ATCC 15692 assessed as colony forming units at 500 ug/ml measured after 1 hr by serial dilution method (reference value: 85.33 +/- 4.04 10^8CFU)
[16] = system: Pseudomonas aeruginosa; assay: Antibacterial activity against Pseudomonas aeruginosa PAO1 ATCC 15692 assessed as colony forming units at 50 ug/ml measured after 3 hr by serial dilution method (reference value: 141.66 +/- 7.5 10^8CFU)
[17] = system: Pseudomonas aeruginosa; assay: Antibacterial activity against Pseudomonas aeruginosa PAO1 ATCC 15692 assessed as colony forming units at 100 ug/ml measured after 3 hr by serial dilution method (reference value: 141.66 +/- 7.5 10^8CFU)
[18] = system: Pseudomonas aeruginosa; assay: Antibacterial activity against Pseudomonas aeruginosa PAO1 ATCC 15692 assessed as colony forming units at 500 ug/ml measured after 3 hr by serial dilution method (reference value: 141.66 +/- 7.5 10^8CFU)
[19] = system: Staphylococcus aureus; assay: Antibacterial activity against Staphylococcus aureus ATCC 25923 assessed as colony forming units at 50 ug/ml measured after 6 hrs by serial dilution method (reference value: 65.66 +/- 3.51 10^6CFU)
[20] = system: Staphylococcus aureus; assay: Antibacterial activity against Staphylococcus aureus ATCC 25923 assessed as colony forming units at 100 ug/ml measured after 6 hrs by serial dilution method (reference value: 65.66 +/- 3.51 10^6CFU)
[21] = system: Staphylococcus aureus; assay: Antibacterial activity against Staphylococcus aureus ATCC 25923 assessed as colony forming units at 200 ug/ml measured after 6 hrs by serial dilution method (reference value: 65.66 +/- 3.51 10^6CFU)
[22] = system: Staphylococcus aureus; assay: Antibacterial activity against Staphylococcus aureus ATCC 25923 assessed as colony forming units at 50 ug/ml measured after 24 hrs by serial dilution method (reference value: 77.66 +/- 5.13 10^6CFU)
[23] = system: Staphylococcus aureus; assay: Antibacterial activity against Staphylococcus aureus ATCC 25923 assessed as colony forming units at 100 ug/ml measured after 24 hrs by serial dilution method (reference value: 77.66 +/- 5.13 10^6CFU)
[24] = system: Staphylococcus aureus; assay: Antibacterial activity against Staphylococcus aureus ATCC 25923 assessed as colony forming units at 300 ug/ml measured after 24 hrs by serial dilution method (reference value: 77.66 +/- 5.13 10^6CFU)
[25] = system: Staphylococcus aureus; assay: Antibacterial activity against methicillin-resistant Staphylococcus aureus ATCC 43300 assessed as colony forming units at 1 ug/ml measured after 6 hrs by serial dilution method (reference value: 64.33 +/- 3.51 10^6CFU); method in brief: as §1
[26] = system: Staphylococcus aureus; assay: Antibacterial activity against methicillin-resistant Staphylococcus aureus ATCC 43300 assessed as colony forming units at 10 ug/ml measured after 6 hrs by serial dilution method (reference value: 64.33 +/- 3.51 10^6CFU); method in brief: as §1
[27] = system: Staphylococcus aureus; assay: Antibacterial activity against methicillin-resistant Staphylococcus aureus ATCC 43300 assessed as colony forming units at 50 ug/ml measured after 6 hrs by serial dilution method (reference value: 64.33 +/- 3.51 10^6CFU); method in brief: as §1
[28] = system: Staphylococcus aureus; assay: Antibacterial activity against methicillin-resistant Staphylococcus aureus ATCC 43300 assessed as colony forming units at 100 ug/ml measured after 6 hrs by serial dilution method (reference value: 64.33 +/- 3.51 10^6CFU); method in brief: as §1
[29] = system: Staphylococcus aureus; assay: Antibacterial activity against methicillin-resistant Staphylococcus aureus ATCC 43300 assessed as colony forming units at 50 ug/ml measured after 24 hrs by serial dilution method (reference value: 74 +/- 2 10^6CFU); method in brief: as §1

Row | SMILES | Activity [1] | Activity [2] [%] | Activity [3] [%] | Activity [4] [%] | Activity [5] [×10³ CFU] | Activity [6] [×10³ CFU] | Activity [7] [×10³ CFU] | Activity [8] [×10³ CFU] | Activity [9] [×10³ CFU] | Activity [10] [×10³ CFU] | Activity [11] [×10³ CFU] | Activity [12] [×10⁸ CFU] | Activity [13] [×10⁸ CFU] | Activity [14] [×10⁸ CFU] | Activity [15] [×10⁸ CFU] | Activity [16] [×10⁸ CFU] | Activity [17] [×10⁸ CFU] | Activity [18] [×10⁸ CFU] | Activity [19] [×10⁶ CFU] | Activity [20] [×10⁶ CFU] | also measured
1 | Cc1ccc(O)c(NC(=O)/C=C/c2ccc(O)c(O)c2)c1 | Dose-dependent effect | 63.8 | 100 | 57.5 | 42.66 | 14.33 | 0 | 0 | 58 | 45.66 | 36.33 | 59.33 | 23.33 | 0 | 0 | 87 | 69.66 | 0 | 13.66 | 14 | Activity [21]: 4.66 ×10⁶ CFU; Activity [22]: 8 ×10⁶ CFU; Activity [23]: 0 ×10⁶ CFU; Activity [24]: 0 ×10⁶ CFU; Activity [25]: 61 ×10⁶ CFU; Activity [26]: 44.66 ×10⁶ CFU; Activity [27]: 27.33 ×10⁶ CFU; Activity [28]: 20.33 ×10⁶ CFU; Activity [29]: 26 ×10⁶ CFU
2 | O=C(/C=C/c1ccc(O)c(O)c1)Nc1ccccc1Nc1ccccc1 | Dose-dependent effect | 51.9 | 100 | 52.8 | 38.33 | 24.66 | 0 | 0 | 35.33 | 18.33 | 8 | 50.33 | 22.33 | 0 | 0 | 53.66 | 32.66 | 0 | 8.66 | 5 | Activity [21]: 0 ×10⁶ CFU; Activity [22]: 24.66 ×10⁶ CFU; Activity [23]: 11.66 ×10⁶ CFU; Activity [24]: 0 ×10⁶ CFU; Activity [25]: 58 ×10⁶ CFU; Activity [26]: 48 ×10⁶ CFU; Activity [27]: 30.33 ×10⁶ CFU; Activity [28]: 24.33 ×10⁶ CFU; Activity [29]: 28.66 ×10⁶ CFU
